From ChEMBL document CHEMBL4184325, “Discovery of 4,7-Diamino-5-(4-phenoxyphenyl)-6-methylene-pyrimido[5,4- b]pyrrolizines as Novel Bruton's Tyrosine Kinase Inhibitors” (J Med Chem, 2018)
Values belong to the compound of their own block, whether it stands above or below them.

Tests used:
Rattus norvegicus = experiment: AUC (0 to infinity) in rat at 3 mg/kg, po; assay type: ADME, organism-based; design: dose 3 mg/kg, time infinity, route oral; details: in vivo
How it was run: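 Rats dosed orally at 3 mg/kg; vehicle DMSO, Tween 80, normal saline; values are the average of three determinations.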

TMD8 = experiment: Antiproliferative activity against human TMD8 cells after 72 hrs by MTT assay; assay type: functional, cell-based; details: TMD8, 72 h
How it was run: (§1)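 Cells grown in RPMI-1640 with FBS at 37 °C, 5% CO2. Seeded and grown 2 h, then treated with various concentrations in PBS solution, each in triplicate, and cultured a further 72 h. Viability read by MTT. IC50 from the Logit method, given as mean ± SD of three independent determinations.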

Ramos = experiment: Antiproliferative activity against human Ramos cells after 72 hrs by MTT assay; assay type: functional, cell-based; how it was run: as §1
Mus musculus = experiment: Toxicity in CB17 SCID nude mouse xenografted with human TMD8 cells assessed as change in body weight at 25 mg/kg, po qd administered for 13 consecutive days measured during compound dosing up to day 17 post dose; assay type: organism-based; details: in vivo
[1] = Drug metabolism in human liver microsomes treated with (S)-N-(4-Amino-6-methylene-5-(4-phenoxyphenyl)-7,8-dihydro-6H-pyrimido[5,4-b]pyrrolizin-7-yl)acrylamide after 3 hrs; assay type: ADME, microsome
[2] = Drug metabolism in rat liver microsomes treated with (S)-N-(4-Amino-6-methylene-5-(4-phenoxyphenyl)-7,8-dihydro-6H-pyrimido[5,4-b]pyrrolizin-7-yl)acrylamide after 3 hrs; assay type: ADME, microsome
[3] = Drug metabolism in mouse liver microsomes treated with (S)-N-(4-Amino-6-methylene-5-(4-phenoxyphenyl)-7,8-dihydro-6H-pyrimido[5,4-b]pyrrolizin-7-yl)acrylamide after 3 hrs; assay type: ADME, microsome
[4] = Drug metabolism in mouse liver microsomes treated with (S)-N-(4-Amino-6-methylene-5-(4-phenoxyphenyl)-7,8-dihydro-6H-pyrimido[5,4-b]pyrrolizin-7-yl)but-2-ynamide after 3 hrs; assay type: ADME, microsome
[5] = Drug metabolism in rat liver microsomes treated with (S)-N-(4-Amino-6-methylene-5-(4-phenoxyphenyl)-7,8-dihydro-6H-pyrimido[5,4-b]pyrrolizin-7-yl)but-2-ynamide after 3 hrs; assay type: ADME, microsome
[6] = Drug metabolism in human liver microsomes treated with (S)-N-(4-Amino-6-methylene-5-(4-phenoxyphenyl)-7,8-dihydro-6H-pyrimido[5,4-b]pyrrolizin-7-yl)but-2-ynamide after 3 hrs; assay type: ADME, microsome
[7] = target: Tyrosine-protein kinase BTK (Homo sapiens, UniProt Q06187); experiment: Inhibition of recombinant human BTK using Poly(Glu, Tyr) 4:1 as substrate after 1 hr by ELISA
[8] = target: Tyrosine-protein kinase BTK (Homo sapiens, UniProt Q06187, C481S); experiment: Inhibition of recombinant full-length N-terminal His-tagged human BTK C481S mutant expressed in baculovirus infected Sf9 insect cells using Poly(Glu, Tyr) 4:1 as substrate after 1 hr by ELISA
[9] = target: Tyrosine-protein kinase Blk (Homo sapiens, UniProt P51451); experiment: Inhibition of partial length human BLK expressed in bacteria assessed as residual activity at 1 uM relative to control
How it was run: (§2)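 KINOMEscan competition binding panel of 468 kinases with compound at 1 μM. Result is % control = (test − positive control signal)/(DMSO negative − positive control signal) × 100.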

[10] = target: Receptor tyrosine-protein kinase erbB-4 (Homo sapiens, UniProt Q15303); experiment: Inhibition of partial length human ErbB4 expressed in bacteria assessed as residual activity at 1 uM relative to control; how it was run: as §2
[11] = target: Dual specificity mitogen-activated protein kinase kinase; MEK1/2 (Homo sapiens) (UniProt P36507+Q02750); experiment: Inhibition of human MEK assessed as residual activity at 1 uM relative to control; assay type: protein assay; how it was run: as §2
Dual specificity mitogen-activated protein kinase kinase; MEK1/2 (Homo sapiens), sequence (P36507 whole entry, looked up): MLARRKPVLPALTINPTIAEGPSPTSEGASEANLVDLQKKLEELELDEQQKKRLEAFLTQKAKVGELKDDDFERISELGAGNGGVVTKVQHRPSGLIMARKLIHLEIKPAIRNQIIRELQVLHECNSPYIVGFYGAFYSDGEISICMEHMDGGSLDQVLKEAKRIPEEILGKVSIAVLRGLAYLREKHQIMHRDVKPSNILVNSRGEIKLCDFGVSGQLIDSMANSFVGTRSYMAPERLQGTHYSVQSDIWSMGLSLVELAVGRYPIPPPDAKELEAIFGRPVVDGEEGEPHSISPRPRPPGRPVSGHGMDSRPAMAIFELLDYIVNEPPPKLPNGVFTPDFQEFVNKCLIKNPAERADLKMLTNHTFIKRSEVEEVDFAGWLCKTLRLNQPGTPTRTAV
Dual specificity mitogen-activated protein kinase kinase; MEK1/2 (Homo sapiens), sequence (Q02750 whole entry, looked up): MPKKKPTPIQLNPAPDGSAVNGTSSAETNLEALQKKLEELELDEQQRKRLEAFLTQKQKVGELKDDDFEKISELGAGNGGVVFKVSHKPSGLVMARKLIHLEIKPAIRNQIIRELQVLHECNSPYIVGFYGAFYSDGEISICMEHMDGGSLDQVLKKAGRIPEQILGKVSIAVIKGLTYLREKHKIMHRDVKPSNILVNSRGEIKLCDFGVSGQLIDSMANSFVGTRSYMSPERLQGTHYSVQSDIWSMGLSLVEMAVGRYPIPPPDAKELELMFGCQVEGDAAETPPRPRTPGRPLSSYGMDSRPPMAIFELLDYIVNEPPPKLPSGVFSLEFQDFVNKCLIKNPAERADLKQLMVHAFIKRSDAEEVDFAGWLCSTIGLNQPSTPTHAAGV

Tyrosine-protein kinase BTK (Homo sapiens, UniProt Q06187), sequence (Q06187 whole entry): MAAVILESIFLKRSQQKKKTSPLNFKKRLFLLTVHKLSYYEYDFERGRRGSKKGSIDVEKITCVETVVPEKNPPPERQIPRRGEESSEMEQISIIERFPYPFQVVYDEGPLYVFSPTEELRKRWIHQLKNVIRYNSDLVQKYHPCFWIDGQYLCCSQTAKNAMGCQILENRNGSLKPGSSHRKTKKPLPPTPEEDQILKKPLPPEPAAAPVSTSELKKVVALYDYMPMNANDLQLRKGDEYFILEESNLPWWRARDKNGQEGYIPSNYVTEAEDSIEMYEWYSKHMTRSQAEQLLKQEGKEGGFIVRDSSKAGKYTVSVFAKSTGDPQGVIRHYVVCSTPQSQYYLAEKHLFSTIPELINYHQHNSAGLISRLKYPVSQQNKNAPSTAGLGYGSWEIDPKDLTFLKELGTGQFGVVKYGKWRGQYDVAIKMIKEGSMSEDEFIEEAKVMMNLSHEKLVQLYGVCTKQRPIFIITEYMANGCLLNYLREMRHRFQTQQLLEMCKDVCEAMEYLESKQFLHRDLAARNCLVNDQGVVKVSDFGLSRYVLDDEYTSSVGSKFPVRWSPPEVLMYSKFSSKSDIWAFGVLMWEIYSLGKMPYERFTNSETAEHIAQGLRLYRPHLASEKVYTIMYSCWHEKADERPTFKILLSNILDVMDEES
Receptor tyrosine-protein kinase erbB-4, sequence (Q15303 whole entry): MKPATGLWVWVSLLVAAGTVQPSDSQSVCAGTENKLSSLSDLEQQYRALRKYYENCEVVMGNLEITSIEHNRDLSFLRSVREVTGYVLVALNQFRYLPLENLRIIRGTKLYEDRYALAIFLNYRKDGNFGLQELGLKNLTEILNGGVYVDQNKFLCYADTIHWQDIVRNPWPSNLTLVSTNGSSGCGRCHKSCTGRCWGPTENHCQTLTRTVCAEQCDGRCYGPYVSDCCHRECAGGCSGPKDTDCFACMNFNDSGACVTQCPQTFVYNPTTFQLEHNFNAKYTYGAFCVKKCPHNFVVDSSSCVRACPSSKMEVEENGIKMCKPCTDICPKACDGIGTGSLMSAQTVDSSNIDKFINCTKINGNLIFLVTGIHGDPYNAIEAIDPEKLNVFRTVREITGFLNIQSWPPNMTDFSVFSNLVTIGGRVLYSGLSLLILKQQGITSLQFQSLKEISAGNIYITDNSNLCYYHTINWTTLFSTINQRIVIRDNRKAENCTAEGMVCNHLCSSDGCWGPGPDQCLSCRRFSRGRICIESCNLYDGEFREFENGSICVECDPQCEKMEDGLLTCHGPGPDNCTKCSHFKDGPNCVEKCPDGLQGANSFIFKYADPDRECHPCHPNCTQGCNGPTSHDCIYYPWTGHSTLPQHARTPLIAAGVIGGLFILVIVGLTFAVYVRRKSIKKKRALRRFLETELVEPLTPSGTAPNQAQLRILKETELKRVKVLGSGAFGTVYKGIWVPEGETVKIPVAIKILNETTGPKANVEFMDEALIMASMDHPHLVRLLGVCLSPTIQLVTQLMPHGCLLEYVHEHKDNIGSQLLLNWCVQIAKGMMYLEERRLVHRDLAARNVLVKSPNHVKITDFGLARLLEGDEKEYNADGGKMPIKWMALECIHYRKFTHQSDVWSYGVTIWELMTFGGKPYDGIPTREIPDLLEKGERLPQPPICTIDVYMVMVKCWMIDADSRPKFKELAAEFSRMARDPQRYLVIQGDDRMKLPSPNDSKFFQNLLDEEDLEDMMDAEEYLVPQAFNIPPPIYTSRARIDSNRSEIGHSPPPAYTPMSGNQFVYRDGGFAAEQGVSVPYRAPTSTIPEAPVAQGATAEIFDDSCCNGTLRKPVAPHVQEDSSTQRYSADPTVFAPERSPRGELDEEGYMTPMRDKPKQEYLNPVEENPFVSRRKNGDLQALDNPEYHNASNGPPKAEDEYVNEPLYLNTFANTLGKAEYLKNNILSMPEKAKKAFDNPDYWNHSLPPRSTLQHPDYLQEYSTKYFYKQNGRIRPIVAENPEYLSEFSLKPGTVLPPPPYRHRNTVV
Tyrosine-protein kinase BTK (Homo sapiens, UniProt Q06187, C481S), sequence (Q06187 2-659 C481S limits assumed): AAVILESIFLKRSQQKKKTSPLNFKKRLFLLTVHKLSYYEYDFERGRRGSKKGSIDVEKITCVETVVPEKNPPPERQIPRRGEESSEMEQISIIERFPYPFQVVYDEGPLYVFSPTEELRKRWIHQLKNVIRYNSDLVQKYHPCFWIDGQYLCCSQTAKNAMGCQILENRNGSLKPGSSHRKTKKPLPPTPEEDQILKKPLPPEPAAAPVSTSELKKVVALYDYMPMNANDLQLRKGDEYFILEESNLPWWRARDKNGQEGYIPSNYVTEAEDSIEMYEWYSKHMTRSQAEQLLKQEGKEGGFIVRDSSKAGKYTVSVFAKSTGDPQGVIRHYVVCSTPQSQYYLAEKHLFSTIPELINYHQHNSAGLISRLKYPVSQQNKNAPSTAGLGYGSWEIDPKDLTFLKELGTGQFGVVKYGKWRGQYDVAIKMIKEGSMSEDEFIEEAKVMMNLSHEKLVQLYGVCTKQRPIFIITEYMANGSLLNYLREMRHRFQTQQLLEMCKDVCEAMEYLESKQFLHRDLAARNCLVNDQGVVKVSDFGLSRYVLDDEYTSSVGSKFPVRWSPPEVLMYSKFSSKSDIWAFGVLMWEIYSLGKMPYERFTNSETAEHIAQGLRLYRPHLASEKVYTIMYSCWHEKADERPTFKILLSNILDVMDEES
Tyrosine-protein kinase Blk, sequence (P51451 2-505 limits assumed): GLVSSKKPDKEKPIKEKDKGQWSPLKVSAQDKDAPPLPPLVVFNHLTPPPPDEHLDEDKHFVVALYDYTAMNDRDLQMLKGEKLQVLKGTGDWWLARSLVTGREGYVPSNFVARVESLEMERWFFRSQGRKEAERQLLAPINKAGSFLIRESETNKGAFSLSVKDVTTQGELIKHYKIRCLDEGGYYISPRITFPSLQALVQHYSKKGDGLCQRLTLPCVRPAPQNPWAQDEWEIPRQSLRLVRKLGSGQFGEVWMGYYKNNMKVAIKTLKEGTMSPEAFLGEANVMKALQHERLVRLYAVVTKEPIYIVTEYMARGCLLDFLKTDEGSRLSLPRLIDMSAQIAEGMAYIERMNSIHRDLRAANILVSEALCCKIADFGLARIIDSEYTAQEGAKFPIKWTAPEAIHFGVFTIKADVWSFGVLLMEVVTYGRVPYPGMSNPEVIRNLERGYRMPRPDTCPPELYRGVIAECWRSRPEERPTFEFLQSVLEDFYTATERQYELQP

Compound: C=CC(=O)N1CCC[C@@H](n2nc(-c3ccc(Oc4ccccc4)cc3)c3c(N)ncnc32)C1 [IBRUTINIB]
AUC (Rattus norvegicus): 57 ng·h/mL | IC50 (TMD8): 10 nM | IC50 (Ramos): 920 nM | Activity (Mus musculus): Non-Toxic

Compound: C=CC(=O)N[C@@H]1Cn2c(c(-c3ccc(Oc4ccc(O)cc4)cc3)c3c(N)ncnc32)C1=C
Drug metabolism [1]: Metabolite_Detected | Drug metabolism [2]: Metabolite_Detected | Drug metabolism [3]: Metabolite_Detected

Compound: C=CC(=O)N[C@@H](C)C(=O)NC1Cn2c(c(-c3ccc(Oc4ccccc4)cc3)c3c(N)ncnc32)C1=C (stereo partly drawn)
IC50 [7]: 40.1 nM

Compound: C=CC(=O)NC1Cn2c(c(-c3ccc(Oc4ccccc4)cc3)c3c(N)ncnc32)C1=C (racemic)
IC50 [7]: 2.8 nM | IC50 [8]: 464 nM | Activity [9]: < 1% | Activity [10]: < 1% | Activity [11]: < 1%

Compound: C=CC(=O)N[C@@H]1Cn2c(c(-c3ccc(C(=O)N[C@@H](C)c4ccccn4)cc3)c3c(N)ncnc32)C1=C
IC50 [7]: 50.4 nM

Compound: C=CC(=O)N[C@@H]1Cn2c(c(-c3ccc(Oc4ccc(OC(F)(F)F)cc4)cc3)c3c(N)ncnc32)C1=C
IC50 [7]: 3.5 nM

Compound: C=CC(=O)NCCC(=O)NC1Cn2c(c(-c3ccc(Oc4ccccc4)cc3)c3c(N)ncnc32)C1=C (stereo not drawn)
IC50 [7]: 725 nM

Compound: C=CC(=O)N[C@@H]1Cn2c(c(-c3ccc(Oc4ccc(C(F)(F)F)cc4)cc3)c3c(N)ncnc32)C1=C
IC50 [7]: 7.4 nM

Compound: CCC(=O)NC1CCc2c(-c3ccc(Oc4ccccc4)cc3)c3c(N)ncnc3n2C1 (stereo not drawn)
IC50 [7]: 417 nM

Compound: C=CC(=O)N[C@@H]1Cn2c(c(-c3ccc(O)cc3)c3c(N)ncnc32)C1=C
Drug metabolism [1]: Metabolite_Detected | Drug metabolism [2]: Metabolite_Detected

Other lines, results leading:

Drug metabolism [4]: Metabolite_Detected | Drug metabolism [5]: Metabolite_Detected | Drug metabolism [6]: Metabolite_Detected
Compound: C=C1c2c(-c3ccc(Oc4ccc(O)cc4)cc3)c3c(N)ncnc3n2C[C@H]1NC(=O)C#CC

IC50 [7]: 4.3 nM
Compound: C=C1c2c(-c3ccc(Oc4ccccc4)cc3)c3c(N)ncnc3n2CC1NC(=O)/C=C/CN(C)C (stereo not drawn)

IC50 [7]: 2.1 nM
Compound: C=C1c2c(-c3ccc(Oc4ccccc4)cc3)c3c(N)ncnc3n2CC1NC(=O)C#CC (racemic)

IC50 [7]: 3.3 nM
Compound: C=C1c2c(-c3ccc(Oc4ccccc4)cc3)c3c(N)ncnc3n2C[C@@H]1NC(=O)C#CC

IC50 [7]: > 1000 nM
Compound: C=C1c2c(-c3ccc(Oc4ccccc4)cc3)c3c(N)ncnc3n2CC1N (stereo not drawn)

IC50 [7]: 6.1 nM
Compound: C=CC(=O)N[C@H]1Cn2c(c(-c3ccc(Oc4ccccc4)cc3)c3c(N)ncnc32)C1=C
